Assay results from ChEMBL document CHEMBL4433215, “SAR Studies and Biological Characterization of a Chromen-4-one Derivative as an Anti-Trypanosoma brucei Agent” (ACS Med Chem Lett, 2019).
pEC50, pIC50: −log10 of the molar value.

Key:
Trypanosoma brucei [1] = experiment: Antitrypanosomal activity against Trypanosoma brucei bloodstream form assessed as parasite growth inhibition at 10 uM after 72 hrs by resazurin dye-based assay relative to control; format: functional; details: read-out: GI
In short: (§1)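 T. brucei bloodstream forms were screened first. Compounds giving over 70% parasite growth inhibition then went to a full dose–response curve to derive EC50. Pentamidine was the reference.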

Trypanosoma brucei [2] = experiment: Antitrypanosomal activity against Trypanosoma brucei bloodstream form after 72 hrs by resazurin dye-based assay relative to control; format: functional, organism-based; in short: as §1
[3] = Cytotoxicity against human THP1 cells by MTT assay; format: cell-based, THP-1
[4] = Selectivity index, ratio of CC50 for cytotoxicity against human THP1 cells to EC50 for antitrypanosomal activity against Trypanosoma brucei bloodstream form; format: toxicity, cell-based; details: read-out: Ratio CC50/EC50
[5] = biological target: T1, Voltage-gated inwardly rectifying potassium channel KCNH2 (Homo sapiens, UniProt Q12809); experiment: Inhibition of human ERG at 10 uM after 2 hrs by fluorescence polarization assay
In short: (§2)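 Single-concentration screen at 10 μM within an early in vitro ADME-tox panel, covering cytotoxicity in A549 cells and hERG inhibition.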

786-0 = experiment: Mitochondrial toxicity in human 786-O cells at 10 uM after 6 hrs by MitoTracker Red chloromethyl-X-rosamine based assay; format: cell-based; details: 786-0, 6 h
[6] = Cytotoxicity against human A549 cells assessed as cell growth at 10 uM after 48 hrs by cell-titer-Glo assay relative to control; format: cell-based; details: read-out: Activity; in short: as §2
hERG = experiment: Selectivity ratio of IC50 for inhibition of human ERG to EC50 for antitrypanosomal activity against Trypanosoma brucei bloodstream form; format: toxicity; details: read-out: Ratio IC50/EC50
Albumin [7] = biological target: T2, Albumin (Homo sapiens, UniProt P02768); experiment: Binding affinity to HSA assessed as monomer/HSA equilibrium binding constant at 11.25 uM by spectroflurometry; format: ADME; details: isolated protein
In short: (§3)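 Compound in aqueous phosphate buffer, pH 8, at 1.25 to 11.25 μM. Absorption and fluorescence emission spectra were recorded without and with human serum albumin (HSA), with HSA added stepwise. The monomer/dimer equilibrium constant was obtained by fitting the absorption data at 20 °C.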

[8] = biological target: T1, Voltage-gated inwardly rectifying potassium channel KCNH2; experiment: Inhibition of human ERG after 2 hrs by fluorescence polarization assay
Albumin [9] = biological target: T2, Albumin; experiment: Binding affinity to HSA assessed as emission maxima for aggregate at 1.25 uM to 11.25 uM by spectroflurometry; format: ADME; details: isolated protein; in short: as §3
Albumin [10] = biological target: T2, Albumin; experiment: Binding affinity to HSA assessed as emission maxima for HSA-complexed monomer at 1.25 uM to 11.25 uM by spectroflurometry; format: ADME; details: isolated protein; in short: as §3
Cytochrome P450 1A2 = biological target: T3, Cytochrome P450 1A2 (Homo sapiens, UniProt P05177); experiment: Inhibition of recombinant human microsomal CYP1A2 expressed in baculovirus infected BTI-TN-5B1-4 cell microsomes using CYP/Luciferin as substrate pre-incubated for 30 mins followed by NADPH regeneration mixture addition and measured after 30 mins by Promega P450-Glo assay; format: ADME
T3 sequence (P05177 whole entry): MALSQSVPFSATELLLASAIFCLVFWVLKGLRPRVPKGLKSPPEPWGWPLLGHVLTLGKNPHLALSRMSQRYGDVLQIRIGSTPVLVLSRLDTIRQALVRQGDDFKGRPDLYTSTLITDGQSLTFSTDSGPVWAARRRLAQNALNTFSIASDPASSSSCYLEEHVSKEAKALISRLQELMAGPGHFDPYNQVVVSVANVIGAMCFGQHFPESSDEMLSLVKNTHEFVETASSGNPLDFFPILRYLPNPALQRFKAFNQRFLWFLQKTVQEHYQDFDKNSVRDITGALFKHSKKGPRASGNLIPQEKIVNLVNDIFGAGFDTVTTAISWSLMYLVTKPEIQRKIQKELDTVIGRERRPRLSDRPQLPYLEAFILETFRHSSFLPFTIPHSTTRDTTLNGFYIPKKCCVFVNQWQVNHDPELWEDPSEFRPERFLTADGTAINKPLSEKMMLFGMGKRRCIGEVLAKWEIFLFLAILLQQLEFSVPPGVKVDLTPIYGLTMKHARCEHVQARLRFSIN

Cytochrome P450 2D6 = Cytochrome P450 2D6 (Homo sapiens, UniProt P10635); experiment: Inhibition of recombinant human microsomal CYP2D6 expressed in baculovirus infected BTI-TN-5B1-4 cell microsomes using CYP/Luciferin as substrate pre-incubated for 30 mins followed by NADPH regeneration mixture addition and measured after 30 mins by Promega P450-Glo assay; format: ADME
Cytochrome P450 2C9 = Cytochrome P450 2C9 (Homo sapiens, UniProt P11712); experiment: Inhibition of recombinant human microsomal CYP2C9 expressed in baculovirus infected BTI-TN-5B1-4 cell microsomes using CYP/Luciferin as substrate pre-incubated for 30 mins followed by NADPH regeneration mixture addition and measured after 30 mins by Promega P450-Glo assay; format: ADME
Cytochrome P450 2C19 = Cytochrome P450 2C19 (Homo sapiens, UniProt P33261); experiment: Inhibition of recombinant human microsomal CYP2C19 expressed in baculovirus infected BTI-TN-5B1-4 cell microsomes using CYP/Luciferin as substrate pre-incubated for 30 mins followed by NADPH regeneration mixture addition and measured after 30 mins by Promega P450-Glo assay; format: ADME
Cytochrome P450 3A4 = Cytochrome P450 3A4 (Homo sapiens, UniProt P08684); experiment: Inhibition of recombinant human microsomal CYP3A4 expressed in baculovirus infected BTI-TN-5B1-4 cell microsomes using CYP/Luciferin as substrate pre-incubated for 30 mins followed by NADPH regeneration mixture addition and measured after 30 mins by Promega P450-Glo assay; format: ADME
[11] = Cmax in BALB/c mouse at 1 mg/kg, iv by LC-MS/MS analysis; format: ADME, organism-based; design: dose 1 mg/kg, route intravenous; details: in vivo
In short: (§4)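 BALB/c mice were dosed IV at 1 mg/kg or orally at 20 mg/kg. Plasma Cmax, Tmax, total AUC and half-life were determined for each route.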

[12] = Cmax in BALB/c mouse at 20 mg/kg, po by LC-MS/MS analysis; format: ADME, organism-based; design: dose 20 mg/kg, route oral; details: in vivo; in short: as §4
[13] = Tmax in BALB/c mouse at 1 mg/kg, iv by LC-MS/MS analysis; format: ADME, organism-based; details: in vivo; in short: as §4
[14] = Tmax in BALB/c mouse at 20 mg/kg, po by LC-MS/MS analysis; format: ADME, organism-based; details: in vivo; in short: as §4
Albumin [15] = biological target: T2, Albumin; experiment: Binding affinity to HSA assessed as emission maxima for free monomer at 1.25 uM to 11.25 uM by spectroflurometry; format: ADME; details: isolated protein; in short: as §3
[16] = Total AUC in BALB/c mouse at 1 mg/kg, iv by LC-MS/MS analysis; format: ADME, organism-based; design: dose 1 mg/kg, time AUCmax, route intravenous; details: in vivo; in short: as §4
[17] = Total AUC in BALB/c mouse at 20 mg/kg, po by LC-MS/MS analysis; format: ADME, organism-based; design: dose 20 mg/kg, time AUCmax, route oral; details: in vivo; in short: as §4
[18] = Half life in BALB/c mouse at 1 mg/kg, iv by LC-MS/MS analysis; format: ADME, organism-based; details: in vivo; in short: as §4
[19] = Half life in BALB/c mouse at 20 mg/kg, po by LC-MS/MS analysis; format: ADME, organism-based; details: in vivo; in short: as §4
Albumin [20] = biological target: T2, Albumin; experiment: Binding affinity to HSA assessed as absorption maxima for aggregate at 1.25 uM to 11.25 uM by UV-visible spectrophotometry; format: ADME; details: isolated protein; in short: as §3
Albumin [21] = biological target: T2, Albumin; experiment: Binding affinity to HSA assessed as absorption maxima for HSA-complexed monomer at 1.25 uM to 11.25 uM by UV-visible spectrophotometry; format: ADME; details: isolated protein; in short: as §3
[22] = Aggregation behavior in phosphate buffer at pH 8 assessed as increase in absorption spectra at 1.25 uM to 11.25 uM by UV-visible spectrophotometry; format: physicochemical; details: pH 8, 1.25 µM; in short: as §3
[23] = Aggregation behavior in phosphate buffer at pH 8 assessed as increase in emission spectra at 1.25 uM to 11.25 uM by spectroflurometry; format: physicochemical; details: pH 8, 1.25 µM; in short: as §3
[24] = Aggregation behavior in phosphate buffer at pH 8 assessed as dimerization equilibrium constant at 1.25 uM to 11.25 uM by UV-visible spectrophotometry; format: physicochemical; details: pH 8, 1.25 µM; in short: as §3
Albumin [25] = biological target: T2, Albumin; experiment: Binding affinity to HSA assessed as absorption maxima for free monomer at 1.25 uM to 11.25 uM by UV-visible spectrophotometry; format: ADME; details: isolated protein; in short: as §3

T2 sequence (P02768 whole entry): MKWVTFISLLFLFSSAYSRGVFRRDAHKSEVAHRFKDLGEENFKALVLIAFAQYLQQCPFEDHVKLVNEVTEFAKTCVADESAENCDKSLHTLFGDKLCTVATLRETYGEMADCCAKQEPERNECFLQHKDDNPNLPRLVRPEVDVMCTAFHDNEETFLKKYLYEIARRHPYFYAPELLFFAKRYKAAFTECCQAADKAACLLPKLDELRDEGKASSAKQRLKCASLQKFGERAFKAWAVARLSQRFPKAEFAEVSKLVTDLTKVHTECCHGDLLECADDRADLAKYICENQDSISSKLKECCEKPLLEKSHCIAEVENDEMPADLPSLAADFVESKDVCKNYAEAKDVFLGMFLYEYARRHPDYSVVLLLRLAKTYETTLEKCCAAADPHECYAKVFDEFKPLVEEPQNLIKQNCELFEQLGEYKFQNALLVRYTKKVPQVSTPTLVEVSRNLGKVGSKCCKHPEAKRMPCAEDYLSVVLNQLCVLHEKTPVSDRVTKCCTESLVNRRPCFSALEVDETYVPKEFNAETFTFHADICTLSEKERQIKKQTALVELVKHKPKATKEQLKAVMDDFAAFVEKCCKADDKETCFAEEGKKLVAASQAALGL
T1 sequence (Q12809 whole entry): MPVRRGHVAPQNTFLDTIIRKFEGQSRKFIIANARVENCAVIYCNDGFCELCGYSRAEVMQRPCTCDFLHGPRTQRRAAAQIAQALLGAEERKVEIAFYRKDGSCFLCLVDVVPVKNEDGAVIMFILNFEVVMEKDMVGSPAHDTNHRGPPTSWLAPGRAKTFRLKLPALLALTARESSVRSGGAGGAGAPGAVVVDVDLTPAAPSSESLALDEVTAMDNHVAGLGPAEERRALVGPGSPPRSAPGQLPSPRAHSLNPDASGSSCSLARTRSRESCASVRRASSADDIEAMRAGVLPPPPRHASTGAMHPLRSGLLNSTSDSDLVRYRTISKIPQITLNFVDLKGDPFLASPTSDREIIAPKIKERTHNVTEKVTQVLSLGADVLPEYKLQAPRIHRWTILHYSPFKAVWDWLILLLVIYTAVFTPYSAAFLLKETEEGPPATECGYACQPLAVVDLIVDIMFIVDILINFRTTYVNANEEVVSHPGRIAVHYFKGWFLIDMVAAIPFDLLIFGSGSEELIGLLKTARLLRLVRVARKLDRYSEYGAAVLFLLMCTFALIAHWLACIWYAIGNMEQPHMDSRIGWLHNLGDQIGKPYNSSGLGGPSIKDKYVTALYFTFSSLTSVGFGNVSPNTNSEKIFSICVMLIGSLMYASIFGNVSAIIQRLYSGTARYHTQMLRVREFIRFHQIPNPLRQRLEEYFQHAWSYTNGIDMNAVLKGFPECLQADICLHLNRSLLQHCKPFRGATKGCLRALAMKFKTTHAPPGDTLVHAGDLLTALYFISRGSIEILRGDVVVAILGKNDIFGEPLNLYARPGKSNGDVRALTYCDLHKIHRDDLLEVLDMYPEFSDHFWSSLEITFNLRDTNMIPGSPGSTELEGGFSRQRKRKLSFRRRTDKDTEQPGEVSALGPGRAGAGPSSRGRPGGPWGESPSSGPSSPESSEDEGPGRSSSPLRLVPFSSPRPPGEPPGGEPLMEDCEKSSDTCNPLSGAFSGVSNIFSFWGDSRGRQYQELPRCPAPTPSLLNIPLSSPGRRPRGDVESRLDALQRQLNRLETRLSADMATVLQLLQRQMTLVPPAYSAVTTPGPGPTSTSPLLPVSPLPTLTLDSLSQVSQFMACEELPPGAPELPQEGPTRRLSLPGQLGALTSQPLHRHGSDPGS
Sequence of Cytochrome P450 2C9 (P11712 whole entry): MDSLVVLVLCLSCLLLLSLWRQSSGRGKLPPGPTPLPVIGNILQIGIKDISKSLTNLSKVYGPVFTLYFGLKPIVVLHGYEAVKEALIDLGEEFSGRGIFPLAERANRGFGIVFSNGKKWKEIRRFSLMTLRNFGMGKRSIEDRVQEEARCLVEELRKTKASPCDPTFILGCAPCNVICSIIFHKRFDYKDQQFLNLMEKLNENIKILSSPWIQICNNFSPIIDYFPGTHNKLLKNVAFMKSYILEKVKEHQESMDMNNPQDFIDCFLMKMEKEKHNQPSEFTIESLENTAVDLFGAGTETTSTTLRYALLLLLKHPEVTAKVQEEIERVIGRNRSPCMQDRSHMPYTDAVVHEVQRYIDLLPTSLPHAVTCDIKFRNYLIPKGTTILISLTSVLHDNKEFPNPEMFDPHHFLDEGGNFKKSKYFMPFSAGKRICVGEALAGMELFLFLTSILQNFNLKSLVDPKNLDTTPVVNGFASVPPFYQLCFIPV
Sequence of Cytochrome P450 2D6 (P10635 whole entry): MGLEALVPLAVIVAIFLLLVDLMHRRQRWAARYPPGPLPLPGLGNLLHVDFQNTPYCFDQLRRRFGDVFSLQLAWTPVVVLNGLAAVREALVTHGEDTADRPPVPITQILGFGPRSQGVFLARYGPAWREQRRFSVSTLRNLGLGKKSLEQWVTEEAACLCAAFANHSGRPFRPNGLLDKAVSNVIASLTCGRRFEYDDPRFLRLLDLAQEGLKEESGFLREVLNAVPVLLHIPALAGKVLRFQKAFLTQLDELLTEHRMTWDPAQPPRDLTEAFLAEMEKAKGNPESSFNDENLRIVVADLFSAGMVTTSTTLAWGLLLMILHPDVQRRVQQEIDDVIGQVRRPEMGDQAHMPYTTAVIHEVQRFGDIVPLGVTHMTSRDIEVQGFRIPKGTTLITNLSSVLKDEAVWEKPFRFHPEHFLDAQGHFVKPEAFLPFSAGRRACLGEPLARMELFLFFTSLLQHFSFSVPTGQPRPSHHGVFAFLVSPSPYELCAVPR
Sequence of Cytochrome P450 2C19 (P33261 whole entry): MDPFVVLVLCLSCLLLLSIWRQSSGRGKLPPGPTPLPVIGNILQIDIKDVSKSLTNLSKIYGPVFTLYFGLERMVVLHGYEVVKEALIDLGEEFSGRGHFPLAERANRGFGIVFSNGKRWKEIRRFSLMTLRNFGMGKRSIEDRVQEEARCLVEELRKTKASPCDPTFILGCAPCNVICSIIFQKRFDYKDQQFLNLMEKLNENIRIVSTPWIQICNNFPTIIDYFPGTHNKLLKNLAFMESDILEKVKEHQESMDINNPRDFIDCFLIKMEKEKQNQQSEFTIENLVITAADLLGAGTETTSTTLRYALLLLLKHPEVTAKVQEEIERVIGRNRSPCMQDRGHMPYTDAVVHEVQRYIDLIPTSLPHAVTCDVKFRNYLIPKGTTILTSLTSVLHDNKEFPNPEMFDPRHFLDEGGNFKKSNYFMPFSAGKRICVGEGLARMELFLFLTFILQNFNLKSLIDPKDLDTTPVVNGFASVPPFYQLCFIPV
Sequence of Cytochrome P450 3A4 (P08684 whole entry): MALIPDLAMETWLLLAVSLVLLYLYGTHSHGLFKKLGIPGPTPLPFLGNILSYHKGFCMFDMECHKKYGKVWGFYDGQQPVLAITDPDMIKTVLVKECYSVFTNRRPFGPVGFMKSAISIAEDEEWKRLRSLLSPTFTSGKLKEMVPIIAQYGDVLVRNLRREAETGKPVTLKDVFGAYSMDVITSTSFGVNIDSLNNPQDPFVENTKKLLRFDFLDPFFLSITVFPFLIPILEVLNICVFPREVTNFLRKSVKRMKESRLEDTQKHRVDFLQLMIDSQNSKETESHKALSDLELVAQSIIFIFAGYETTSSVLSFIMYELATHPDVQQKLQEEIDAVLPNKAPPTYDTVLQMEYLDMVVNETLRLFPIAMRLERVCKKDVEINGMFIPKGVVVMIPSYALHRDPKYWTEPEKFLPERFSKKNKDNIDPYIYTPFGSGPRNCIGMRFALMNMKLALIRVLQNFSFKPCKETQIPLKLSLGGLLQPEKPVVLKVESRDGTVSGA

## O=c1c(O)c(-c2ccc3c(c2)OCO3)oc2ccccc12
Trypanosoma brucei [1]
  inhibition of growth at 10 µM: 100%
Trypanosoma brucei [2]
  pEC50: 5.54
[3]
  CC50: 12.5 to 25 µM
[4]
  selectivity ratio: 4
[5]
  inhibition (INH): Not Active
786-0
  Activity: Non-Toxic

## O=c1c(O)c(-c2ccc3c(c2)OCO3)oc2ccc(F)cc12
Trypanosoma brucei [1]
  inhibition of growth at 10 µM: 7%
[3]
  CC50: 12.5 to 25 µM
[5]
  inhibition (INH): Not Active
786-0
  Activity: Non-Toxic

## COc1ccc2c(=O)c(OC(=O)C(C)(C)C)c(-c3ccc4c(c3)OCO4)oc2c1
Trypanosoma brucei [1]
  inhibition of growth at 10 µM: 100%
Trypanosoma brucei [2]
  pEC50: 5.96
[3]
  CC50: > 100 µM
[4]
  selectivity ratio: > 92
[5]
  inhibition (INH): Not Active
786-0
  Activity: Non-Toxic

## COc1ccc2c(=O)c(OC(=O)C(C)C)c(-c3ccc4c(c3)OCO4)oc2c1
Trypanosoma brucei [1]
  inhibition of growth at 10 µM: 98%
Trypanosoma brucei [2]
  pEC50: 6.30
[3]
  CC50: < 12.5 µM
[4]
  selectivity ratio: 24
[5]
  inhibition (INH): Not Active
786-0
  Activity: Non-Toxic
[6]
  viability at 48 h, 10 µM: < 0%

## COc1ccc2c(=O)c(O)c(-c3ccc4c(c3)CCO4)oc2c1
Trypanosoma brucei [1]
  inhibition of growth at 10 µM: 100%
Trypanosoma brucei [2]
  pEC50: 5.51
[3]
  CC50: 25 to 50 µM
[4]
  selectivity ratio: 8
[5]
  inhibition (INH): Not Active
786-0
  Activity: Non-Toxic

## Cc1ccc2c(=O)c(O)c(-c3ccc4c(c3)OCO4)oc2c1
Trypanosoma brucei [1]
  inhibition of growth at 10 µM: 99%
Trypanosoma brucei [2]
  pEC50: 6.40
[3]
  CC50: 12.5 to 25 µM
[4]
  selectivity ratio: 31
[5]
  inhibition (INH): Not Active
786-0
  Activity: Non-Toxic

## CCOc1c(-c2ccc3c(c2)OCO3)oc2cc(OC)ccc2c1=O
Trypanosoma brucei [1]
  inhibition of growth at 10 µM: 18%
Trypanosoma brucei [2]
  pEC50: < 5.00
[3]
  CC50: 50 to 100 µM
[5]
  inhibition (INH): Not Active
786-0
  Activity: Non-Toxic

## COc1ccc2c(=O)c(O)c(-c3ccc4c(c3)OCO4)oc2c1
[3]
  CC50: > 100 µM
[4]
  selectivity ratio: 250
hERG
  selectivity ratio: > 250
[5]
  inhibition (INH): Not Active
Albumin [7]
  Kb: 2.5 ×10⁵ /M
786-0
  Activity: Non-Toxic
[8]
  pIC50: < 4.00
Albumin [9]
  Activity: 560 nm
Albumin [10]
  Activity: 540 nm
Cytochrome P450 1A2
  pIC50: 6.40
Cytochrome P450 2D6
  pIC50: 7.30
Cytochrome P450 2C9
  pIC50: 5.80
Cytochrome P450 2C19
  pIC50: 5.82
Cytochrome P450 3A4
  pIC50: 5.22
[11]
  Cmax: 1080 nM
[12]
  Cmax: 910 nM
[13]
  Tmax: 1 h
[14]
  Tmax: 0.5 h
Albumin [15]
  Activity: 475 nm
[16]
  AUC: 9.99 µM·h
[17]
  AUC: 8.65 µM·h
[18]
  half-life: 19.8 h
[19]
  half-life: 45.4 h
Albumin [20]
  Activity: 325 nm
Albumin [21]
  Activity: 360 nm
[22]
  Activity: Active
[23]
  Activity: Active
[24]
  Ke: 1.8 ×10⁵ /M
Albumin [25]
  Activity: 360 nm

## COc1ccc2c(=O)c(OC(C)=O)c(-c3ccc4c(c3)OCO4)oc2c1
Trypanosoma brucei [1]
  inhibition of growth at 10 µM: 100%
Trypanosoma brucei [2]
  pEC50: 6.52
[3]
  CC50: < 12.5 µM
[4]
  selectivity ratio: 46
[5]
  inhibition (INH): Not Active
786-0
  Activity: Non-Toxic

## COc1ccc2c(=O)c(OC(=O)N(C)C)c(-c3ccc4c(c3)OCO4)oc2c1
Trypanosoma brucei [1]
  inhibition of growth at 10 µM: 25%
Trypanosoma brucei [2]
  pEC50: < 5.00
[3]
  CC50: > 100 µM
[5]
  inhibition (INH): Not Active
786-0
  Activity: Non-Toxic

## O=c1c(O)c(-c2ccc3c(c2)OCO3)oc2ccc(Br)cc12
Trypanosoma brucei [1]
  inhibition of growth at 10 µM: 38%
[3]
  CC50: 12.5 to 25 µM
[5]
  inhibition (INH): Not Active
786-0
  Activity: Non-Toxic
